Results collected from several papers.
Lines come from different studies, so protocols differ.
Target: Rhodopsin kinase GRK1 (GRK1, Homo sapiens, UniProt Q15835)
One construct used (Q15835 1-563): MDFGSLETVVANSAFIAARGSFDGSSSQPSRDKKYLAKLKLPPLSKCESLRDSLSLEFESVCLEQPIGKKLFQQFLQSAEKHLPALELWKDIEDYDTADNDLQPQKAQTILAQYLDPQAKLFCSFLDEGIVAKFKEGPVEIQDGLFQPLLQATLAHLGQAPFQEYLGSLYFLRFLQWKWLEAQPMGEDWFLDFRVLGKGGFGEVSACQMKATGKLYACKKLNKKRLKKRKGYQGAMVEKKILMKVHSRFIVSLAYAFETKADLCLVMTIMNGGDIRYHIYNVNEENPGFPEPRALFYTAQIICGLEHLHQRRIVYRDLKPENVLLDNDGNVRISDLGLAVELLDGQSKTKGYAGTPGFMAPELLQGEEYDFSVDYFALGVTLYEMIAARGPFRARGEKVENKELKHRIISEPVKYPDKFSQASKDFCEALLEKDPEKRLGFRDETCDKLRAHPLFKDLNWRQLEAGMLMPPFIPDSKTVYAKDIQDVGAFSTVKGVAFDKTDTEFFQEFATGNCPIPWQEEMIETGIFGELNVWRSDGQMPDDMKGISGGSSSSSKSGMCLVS

With `CC(C)S(=O)(=O)c1ccc2nccc(Nc3ccc4sc(C5CCCC5)nc4c3)c2c1` the activity vs control was 112% (enzyme activity; inhibitor; 1 µM).
`C=CC(=O)N1CCC([C@@H]2CCNc3c(C(N)=O)c(-c4ccc(Oc5ccccc5)cc4)nn32)CC1` gave an inhibition of 34% (enzyme activity; inhibitor; 1 µM).
The remaining binding of `C1=C/COCc2cc(ccc2OCCN2CCCC2)Nc2nccc(n2)-c2cccc(c2)COC/1` is reported as 94% (binding; 0.1 µM).
With `COc1ccc2[nH]c3c4[nH]c5ccc(OC)cc5c4c4c(c3c2c1)C(=O)NC4=O` the remaining binding was 95% (binding; 1 µM).
For `CCCCC(=O)Nc1ccc(-c2ccc3ncn(CCC)c(=O)c3c2)cn1`, the remaining binding was 96% (binding; competition with immobilised ligand; 0.5 µM).
`COc1ccc2oc(-c3ccc4nc(N)oc4c3)c/c(=N\c3ccccc3NC(=O)CCN)c2c1` has a remaining binding of 98% (binding; 1 µM).
`CO[C@@H]1[C@H](N(C)C(=O)c2ccccc2)C[C@H]2O[C@]1(C)n1c3ccccc3c3c4c(c5c6ccccc6n2c5c31)C(=O)NC4` gave an inhibition of 94% (enzyme activity; inhibitor; 1 µM).
For `C[C@H]1CC[C@H](n2c3cnccc3c3cnc(Nc4ccc5c(n4)CCN(C(=O)CO)C5)nc32)CC1`, the remaining signal was 100% (cell-free assay; 1 µM).
